Test results as given in ChEMBL document CHEMBL1127071, “Structure-activity relationships of C-terminal endothelin hexapeptide antagonists” (J Med Chem, 1993).
Where a SMILES comes first, the peptide text is derived from it. [ ]: non-standard residue; d: D form. dDip = N[C@@H](C(=O)O)C(c1ccccc1)c1ccccc1; Orn = NCCC[C@H](N)C(=O)O

Assays:
Endothelin receptor = target: T1, Endothelin receptor (Rattus norvegicus, UniProt P26684+P21451); test: Binding affinity against Endothelin receptor from rat heart ventricle; format: protein assay
T1 sequence (P26684 whole entry): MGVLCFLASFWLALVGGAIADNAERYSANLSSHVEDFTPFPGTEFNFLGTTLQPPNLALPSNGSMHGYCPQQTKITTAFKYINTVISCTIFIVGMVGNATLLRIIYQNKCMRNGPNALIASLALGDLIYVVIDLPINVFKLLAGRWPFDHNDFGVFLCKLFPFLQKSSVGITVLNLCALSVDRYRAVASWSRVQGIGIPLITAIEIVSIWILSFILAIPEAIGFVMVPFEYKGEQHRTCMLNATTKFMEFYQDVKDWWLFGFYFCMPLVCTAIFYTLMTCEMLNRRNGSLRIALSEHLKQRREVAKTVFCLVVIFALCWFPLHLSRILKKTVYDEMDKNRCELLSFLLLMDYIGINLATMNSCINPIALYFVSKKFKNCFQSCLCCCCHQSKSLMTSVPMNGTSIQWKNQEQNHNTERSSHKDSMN
T1 sequence (P21451 whole entry): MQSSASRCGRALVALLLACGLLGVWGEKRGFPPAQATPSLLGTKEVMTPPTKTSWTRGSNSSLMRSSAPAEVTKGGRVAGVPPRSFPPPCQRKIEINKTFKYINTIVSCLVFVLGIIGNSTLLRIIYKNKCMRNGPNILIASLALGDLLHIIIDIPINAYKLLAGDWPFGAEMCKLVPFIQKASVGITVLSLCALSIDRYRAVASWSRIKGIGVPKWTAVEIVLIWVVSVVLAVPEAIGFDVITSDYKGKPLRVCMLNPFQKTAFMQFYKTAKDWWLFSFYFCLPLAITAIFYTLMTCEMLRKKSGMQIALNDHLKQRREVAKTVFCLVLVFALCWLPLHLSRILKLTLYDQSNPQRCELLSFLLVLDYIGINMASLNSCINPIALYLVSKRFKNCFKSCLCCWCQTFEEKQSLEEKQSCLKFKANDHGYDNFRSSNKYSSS

Rattus norvegicus = species: Rattus norvegicus; test: Inhibition of ET-1 stimulated inositol phosphate accumulation in rat fibroblast; format: functional, organism-based
In short: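 Rat skin fibroblasts prelabelled with [3H]inositol; ET-1-stimulated accumulation of total [3H]inositol phosphates in presence of Li+, measured by anion-exchange chromatography.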

Oryctolagus cuniculus = species: Oryctolagus cuniculus; test: Effective concentration against ET-1 stimulated arachidonic acid release in rabbit renal artery vascular smooth muscle cells; format: functional
In short: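 Confluent rabbit renal artery smooth muscle cells loaded 18 h at 37 °C with 0.25 µCi/mL [3H]arachidonic acid in DME/F12 with 0.5% FCS. Cells washed in Hank's/10 mM HEPES/fatty acid-free BSA buffer with three 5-min incubations. Then exposed 30 min to test compound (1 nM to 1 µM) plus 0.3 nM ET-1. Released [3H] counted by liquid scintillation; IC50 determined.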

[1] = target: T2, Endothelin receptor type B (Rattus norvegicus, UniProt P21451); test: Effective concentration against Endothelin B receptor from rat cerebellum; format: tissue-based
T2 sequence (P21451 whole entry): T1 sequence (P21451 whole entry)
In short: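 Competition binding of 30 pM [125I]-ET-1 (2,000 Ci/mmol) to 5 µg membranes: rabbit renal artery vascular smooth muscle (ETA) or adult rat cerebellum (ETB). Buffer is 20 mM Tris, 2 mM EDTA, 100 µM PMSF and 100 µM bacitracin, pH 7.4, 37 °C, 2 h. Reaction stopped by GF/B filtration. Nonspecific binding measured with 100 nM ET-1. Triplicate points; IC50 from a one-site nonlinear fit.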

Structure (SMILES): CC[C@@H](C)[C@@H](NC(=O)[C@@H](NC(=O)[C@H](CC(=O)O)NC(=O)[C@H](CC(C)C)NC(=O)[C@H](Cc1c[nH]cn1)NC(C)=O)[C@@H](C)CC)C(=O)N[C@@H](Cc1c[nH]c2ccccc12)C(=O)O
- IC50 (Endothelin receptor): 16.9 µM
- IC50 (Rattus norvegicus): > 100 µM

Structure (SMILES): CC[C@H](C)[C@H](NC(=O)[C@@H](NC(=O)[C@@H](CC(=O)O)NC(=O)[C@H](CC(C)C)NC(=O)[C@H](Cc1c[nH]cn1)NC(C)=O)[C@@H](C)CC)C(=O)N[C@@H](Cc1c[nH]c2ccccc12)C(=O)O
- IC50 (Endothelin receptor): 37 µM
- IC50 (Rattus norvegicus): > 50 µM

Structure (SMILES): CC[C@H](C)[C@H](NC(=O)[C@H](CC(=O)O)NC(=O)[C@H](CC(C)C)NC(=O)[C@H](Cc1c[nH]cn1)NC(C)=O)C(=O)N[C@H](C(=O)N[C@@H](Cc1c[nH]c2ccccc12)C(=O)O)[C@@H](C)CC
- IC50 (Endothelin receptor): 58 µM
- IC50 (Rattus norvegicus): 50 µM

Structure (SMILES): CC[C@H](C)[C@H](NC(=O)[C@H](CC(=O)O)NC(=O)[C@H](CCC(=O)O)NC(=O)[C@H](NC(C)=O)C(c1ccccc1)c1ccccc1)C(=O)N[C@H](C(=O)N[C@@H](Cc1c[nH]c2ccccc12)C(=O)O)[C@@H](C)CC (Ac-[dDip]EDIIW-OH)
- EC50 (Oryctolagus cuniculus): 0.13 µM
- EC50 [1]: 0.052 µM

Structure (SMILES): CC[C@H](C)[C@H](NC(=O)[C@H](CC(=O)O)NC(=O)[C@H](CC(C)C)NC(=O)[C@H](NC(C)=O)C(c1ccccc1)c1ccccc1)C(=O)N[C@H](C(=O)N[C@@H](Cc1ccc(O)cc1)C(=O)O)[C@@H](C)CC (Ac-[dDip]LDIIY-OH)
- EC50 (Oryctolagus cuniculus): 4.3 µM
- EC50 [1]: 6.1 µM

Structure (SMILES): CC[C@H](C)[C@H](NC(=O)[C@H](CC(=O)O)NC(=O)[C@H](CC(C)C)NC(=O)[C@H](NC(C)=O)C(c1ccccc1)c1ccccc1)C(=O)N[C@H](C(=O)N[C@@H](Cc1c[nH]c2ccccc12)C(=O)O)C(C)C (Ac-[dDip]LDIVW-OH)
- EC50 (Oryctolagus cuniculus): 2.6 µM
- EC50 [1]: 6 µM

Structure (SMILES): CC[C@H](C)[C@H](NC(=O)[C@@H](NC(=O)[C@H](CC(=O)O)NC(=O)[C@H](CC(C)C)NC(=O)[C@H](NC(C)=O)C(c1ccccc1)c1ccccc1)C(C)C)C(=O)N[C@@H](Cc1c[nH]c2ccccc12)C(=O)O (Ac-[dDip]LDVIW-OH)
- EC50 (Oryctolagus cuniculus): 0.029 µM
- EC50 [1]: 0.05 µM

Structure (SMILES): CC[C@H](C)[C@H](NC(=O)[C@H](Cc1ccccc1)NC(=O)[C@H](CC(C)C)NC(=O)[C@H](NC(C)=O)C(c1ccccc1)c1ccccc1)C(=O)N[C@H](C(=O)N[C@@H](Cc1c[nH]c2ccccc12)C(=O)O)[C@@H](C)CC (Ac-[dDip]LFIIW-OH)
- EC50 (Oryctolagus cuniculus): 1.3 µM
- EC50 [1]: 0.06 µM

Structure (SMILES): CC[C@H](C)[C@H](NC(=O)[C@H](CC(=O)O)NC(=O)[C@H](CCCN)NC(=O)[C@H](NC(C)=O)C(c1ccccc1)c1ccccc1)C(=O)N[C@H](C(=O)N[C@@H](Cc1c[nH]c2ccccc12)C(=O)O)[C@@H](C)CC (Ac-[dDip][Orn]DIIW-OH)
- EC50 (Oryctolagus cuniculus): 0.03 µM
- EC50 [1]: 0.15 µM

Structure (SMILES): CC[C@H](C)[C@H](NC(=O)[C@H](CC(=O)O)NC(=O)[C@H](CC(C)C)NC(=O)[C@H](N)C(c1ccccc1)c1ccccc1)C(=O)N[C@H](C(=O)N[C@@H](Cc1c[nH]c2ccccc12)C(=O)O)[C@@H](C)CC (H-[dDip]LDIIW-OH)
- EC50 [1]: 1.9 µM
